MrgX1 antagonist: human MrgX1 receptor antagonism, primary screen | B-score at 10 µM | MRGX1-HEK293 calcium flux, Fluo-4, BAM8-22 antagonism; hits give low values | Q96LB2 | 310,000 compounds, 1.3% hits;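 active means calcium-response B-score plate-corrected more than 3 library SD below zero, starting fluorescence within 5 deviations, no agonist response on first addition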;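 further: peak minus trough fluorescence over baseline after final BAM8-22 challenge near maximal dose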
MrgX1 allo act: human MrgX1 positive allosteric modulation, primary screen; Q96LB2; B-score at 10 µM; AID 588675; 310,000 compounds, 0.63% hits; MrgX1-HEK293, Fluo-4 calcium flux, FDSS; hits give high values;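 active means plate-corrected calcium response at least 3 library SD above typical, normal starting fluorescence, not activating the receptor alone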;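 further: compound read alongside a low EC10 to EC30 dose of BAM8-22 agonist; peak minus trough fluorescence over baseline measured at the second addition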
RGS4 block: human RGS4 inhibition | HEK293 M3R/RGS4 inducible, Fluo-4 calcium flux; hits give high values; triggered by carbachol at its EC20 | B-score at 10 µM | 310,000 compounds, 0.45% hits | P49798;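 active means B-score, a plate-corrected calcium signal, over three deviations above library mean, with baseline fluorescence within five deviations of library mean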;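 further: RGS4 expression induced by doxycycline in cells with stable M3 receptor; B-score is computed from the integrated fluorescence ratio over baseline after carbachol; higher B-score means a larger calcium signal and so more RGS4 inhibition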
Target sequence (P49798 whole entry, looked up): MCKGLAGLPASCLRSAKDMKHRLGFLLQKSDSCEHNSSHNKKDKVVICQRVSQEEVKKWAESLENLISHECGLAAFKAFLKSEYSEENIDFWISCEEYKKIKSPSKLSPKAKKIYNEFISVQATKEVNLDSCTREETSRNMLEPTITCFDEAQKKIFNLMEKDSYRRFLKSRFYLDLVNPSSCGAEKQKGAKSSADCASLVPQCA
MrgX1 agonist: human MrgX1 receptor agonism, primary screen | Q96LB2 | MrgX1-HEK293 cells, Fluo-4 calcium fluorescence, agonist mode; hits give high values | B-score at 10 µM | 310,000 compounds, 0.44% hits;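 active means calcium response B-score plate-corrected fluorescence ratio at least 3 library SD, with starting fluorescence B-score inside 5 SD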
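System – MrgX1-expressing HEK293 cells · Incubation – cells plated overnight, dye loaded 0.5 h 37 °C, 0.5 h room temperature · Technique – kinetic Fluo-4 NW fluorescence of intracellular calcium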
RGS4 act: potentiators or activators of RGS4; B-score at 10 µM; HEK293 M3R/inducible RGS4, carbachol calcium flux Fluo4; hits give low values; 310,000 compounds, 0.92% hits;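 active means B-score of the integrated calcium signal more than 4 SD below the library mean, with starting fluorescence not abnormally high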;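 further: negative B-score means reduced calcium response which marks RGS4 activation or potentiation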
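Material: Inducible-RGS4 HEK293 cells carrying M3 receptor; also added: carbachol at ECmax as muscarinic agonist stimulus; incubation: compound preincubation 20 min at room temperature before agonist; signal: Fluo4-AM (2 µM) calcium-flux fluorescence, kinetic read; measure: integrated calcium ratio converted to B score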
A number is an active result; i = inactive; nt = no result given. Only some compounds are listed: those with a hit (about 3.5% of all), similar ones and a draw of the others.

SMILES	MrgX1 antagonist	MrgX1 allo act	RGS4 block	MrgX1 agonist	RGS4 act
COc1ccc(N(CC(=O)NCCSCc2ccccc2C)S(=O)(=O)c2ccccc2)cc1	i	i	i	i	-7.8
CC(C)(C#CC(O)(c1ccccc1)c1ccccc1)N1CCCCC1	i	i	i	i	-7.09
Cc1ccc(C)c(C2C(C#N)=C(N)Oc3cc(C)oc(=O)c32)c1 (configuration not stated)	i	i	i	i	i
Cc1nn(-c2ccccc2)c(C)c1/C=N/NC(=O)c1cc(-c2ccc(Cl)s2)[nH]n1	i	i	i	i	-7.77
O=c1sc(Nc2ccccc2)nc2ccccc12	i	i	i	i	i
COCC(C)NC(=O)c1ccc(CN2CCc3ccccc3C2)cc1 (configuration not stated)	i	i	i	i	i
COc1cc2c(cc1OC)-c1cc(NC3CCCCCC3)nc(=O)n1CC2	-6.2	i	i	i	i
CCC(C)C(NC(=O)OC(C)(C)C)C(=O)NC(Cc1ccccc1)C(=O)OC (configuration not stated)	i	7.32	i	i	i
COc1ccc(CCn2c(=N)c(S(=O)(=O)c3ccc(Cl)cc3)cc3c(=O)n4ccccc4nc32)cc1	-5.5	i	i	i	i
O=C(NNC(=S)Nc1ccccc1)c1cccs1	i	i	i	i	i
CC(NS(=O)(=O)c1ccc2c(c1)CC(=O)N2C)c1ccccc1 (configuration not stated)	i	i	i	i	i
COc1cc(/C=C2/C(=O)N(c3cccc(Br)c3)N=C2C)cc(OC)c1O	i	i	i	62.5	i
COc1ccc(C(=O)Nc2c(N)nc(SCC(=O)N3CCCCCC3)[nH]c2=O)cc1OC	i	i	i	i	i
CCCN1C(=O)N(c2cccc(C)c2)C(C)(O)CC1(C)C (configuration not stated)	i	i	i	i	i
Cc1c(OCC(=O)N2C[C@H]3C[C@@H](C2)c2cccc(=O)n2C3)ccc2c3c(c(=O)oc12)CCCC3	i	i	i	i	-7.1
Cc1ccc(/C=C/C(=O)c2ccccc2)cc1	i	i	i	i	i
Cc1ccc(/C=N/NC(=O)c2cccc(S(=O)(=O)Nc3ccccc3Cl)c2)o1	i	13.2	i	i	i
N#CC1=C(N)n2c(s/c(=C\c3cccs3)c2=O)=C(C#N)C1c1cccs1 (configuration not stated)	-7.4	i	i	i	i
Nc1ccc(C23CC4CC(CC(CO)(C4)C2)C3)cc1	i	i	i	i	i
CCn1c(C)cc(/C=C2/SC(=S)N(CC(=O)O)C2=O)c1C	i	17	i	i	i
O=C(CN(C(=O)Cn1nnc(-c2ccc(F)cc2)n1)c1ccc(F)cc1)NC1CCCC1	i	i	i	i	i
CCOC(=O)Nc1ccc2c(c1)N(C(=O)N1CCN(C)CC1)c1ccccc1S2	i	i	i	i	-7.3
COc1ccc(CCn2c(=N)c(S(=O)(=O)c3ccccc3)cc3c(=O)n4ccccc4nc32)cc1	i	i	i	i	i
COc1ccc2ccccc2c1/C=N/NC(=O)c1nnn(-c2nonc2N)c1C(C)C	i	i	i	i	-7.1
O=c1c2c([N+](=O)[O-])cc([N+](=O)[O-])cc2sn1Cc1ccccc1	i	i	i	36.7	i
SMILES	MrgX1 antagonist	MrgX1 allo act	RGS4 block	MrgX1 agonist	RGS4 act
O=C(O)CCC(=O)NNC(=O)COc1cccc(Cl)c1	i	i	i	i	i
O=C(Cn1cc(C(F)(F)F)cc(Cl)c1=O)Nc1cc(S(=O)(=O)N2CCOCC2)ccc1Cl	i	i	i	i	i
CCOC(=O)C1=C(C)N=c2s/c(=C\c3ccc(C(=O)O)cc3)c(=O)n2C1c1ccc(F)cc1 (configuration not stated)	-4.81	i	i	i	-7.41
O=C(NCCCN1CCOCC1)c1cccc(S(=O)(=O)Nc2cc(Cl)ccc2Cl)c1	i	i	i	i	i
CCc1ccccc1N(C(=O)c1snc(C(N)=O)c1N)C(C(=O)NCC1CCCO1)c1c[nH]c2ccccc12 (configuration not stated)	i	i	i	i	i
CC1(C)CC(=O)C(N=Nc2ccc(-c3ccccc3)cc2)=C(O)C1	i	i	i	i	i
O=C(c1ccc(OC2CCN(CCCc3ccccc3)CC2)cc1)N1CCCC1	i	i	i	i	-7.4
COc1cccc(N(CC(=O)NCCSCc2ccco2)S(=O)(=O)c2ccccc2)c1	i	7.2	i	i	i

Compound activity (PubChem)
